Source: ChEMBL document CHEMBL2412986, “Design, synthesis and evaluation of novel 2-hydroxypyrrolobenzodiazepine-5,11-dione analogues as potent angiotensin converting enzyme (ACE) inhibitors” (Bioorg Med Chem, 2013)
Each block holds one molecule with its values, some of them ahead of it.

Legend:
[1] = Ratio of IC50 for rabbit lung ACE to IC50 for human A549 cells
[2] = Ratio of IC50 for rabbit lung ACE to IC50 for HEK293 cells
[3] = system: HEK293; assay: Cytotoxicity against HEK293 cells assessed as cell survival after 24 hrs by MTT assay; format: cell-based; conditions: Homo sapiens, HEK293, 24 h
Procedure, shortened: (§1)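 HEK 293 (normal) and A549 (cancer) cells seeded at 1×10^4 cells/well in DMEM with 10% FBS, grown 24 h at 37 °C under CO₂, then exposed to compounds alongside vehicle control for 24 h. MTT (5 mg/mL, 10 µl) added for 4 h, formazan dissolved in DMSO, absorbance read at 540 nm. Survival relative to control cells; EC₅₀ by probit analysis.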

[4] = system: A549; assay: Cytotoxicity against human A549 cells assessed as cell survival after 24 hrs by MTT assay; format: cell-based; conditions: A549, 24 h; procedure, shortened: as §1
[5] = target: T1, Angiotensin-converting enzyme (Oryctolagus cuniculus, UniProt P12822); assay: Inhibition of rabbit lung ACE assessed as hydrolysis of hippuryl-histidyl-leucine to hippuric acid and histidyl-leucine after 30 mins
T1 sequence (P12822 whole entry): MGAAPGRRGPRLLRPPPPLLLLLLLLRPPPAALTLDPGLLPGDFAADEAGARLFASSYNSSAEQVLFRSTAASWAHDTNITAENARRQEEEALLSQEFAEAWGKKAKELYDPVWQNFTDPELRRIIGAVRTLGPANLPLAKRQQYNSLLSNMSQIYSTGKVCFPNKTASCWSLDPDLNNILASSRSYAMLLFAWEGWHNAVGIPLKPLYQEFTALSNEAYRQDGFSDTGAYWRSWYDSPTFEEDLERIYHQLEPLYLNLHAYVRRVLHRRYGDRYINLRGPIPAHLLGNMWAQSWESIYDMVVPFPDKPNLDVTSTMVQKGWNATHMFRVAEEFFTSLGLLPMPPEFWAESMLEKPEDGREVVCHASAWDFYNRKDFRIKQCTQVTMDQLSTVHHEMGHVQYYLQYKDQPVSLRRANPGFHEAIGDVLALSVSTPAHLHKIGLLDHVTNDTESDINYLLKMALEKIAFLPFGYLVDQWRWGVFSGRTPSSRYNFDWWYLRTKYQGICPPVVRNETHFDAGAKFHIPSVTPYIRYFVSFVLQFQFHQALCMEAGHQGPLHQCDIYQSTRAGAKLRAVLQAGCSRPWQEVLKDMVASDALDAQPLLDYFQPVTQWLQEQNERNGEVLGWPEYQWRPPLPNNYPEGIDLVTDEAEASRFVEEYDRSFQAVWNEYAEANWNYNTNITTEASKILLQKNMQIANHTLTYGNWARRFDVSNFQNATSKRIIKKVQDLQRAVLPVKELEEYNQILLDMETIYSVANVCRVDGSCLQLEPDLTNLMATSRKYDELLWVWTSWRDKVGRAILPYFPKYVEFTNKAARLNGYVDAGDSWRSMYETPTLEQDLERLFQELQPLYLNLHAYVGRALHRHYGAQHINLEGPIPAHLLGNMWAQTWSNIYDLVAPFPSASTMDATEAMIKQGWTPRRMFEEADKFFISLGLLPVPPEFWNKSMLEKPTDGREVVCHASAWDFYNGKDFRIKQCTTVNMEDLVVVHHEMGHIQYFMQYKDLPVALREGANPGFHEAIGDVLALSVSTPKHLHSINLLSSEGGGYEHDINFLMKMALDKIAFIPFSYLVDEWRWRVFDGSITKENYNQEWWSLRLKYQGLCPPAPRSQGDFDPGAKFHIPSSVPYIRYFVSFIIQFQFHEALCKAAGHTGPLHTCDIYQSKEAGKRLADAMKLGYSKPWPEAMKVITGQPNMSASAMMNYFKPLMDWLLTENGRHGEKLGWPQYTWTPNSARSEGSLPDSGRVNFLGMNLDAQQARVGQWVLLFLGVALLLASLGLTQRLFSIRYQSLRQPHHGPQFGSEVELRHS
Procedure, shortened: (§2)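 Enzyme is the supernatant of rabbit lung acetone powder homogenized in 0.05 M sodium borate pH 8.2 with 0.3 M NaCl and 0.5% Triton X-100 at 4 °C, spun 15,000 rpm for 60 min. Reaction uses borate/NaCl buffer and 5 mM HHL stock, 30 min at 37 °C. Hippuric acid read colorimetrically at 410 nm, in triplicate. % inhibition = 100 − (A_test/A_control)×100. Single-point screen at 1.0 µM; IC₅₀ from plots of % inhibition against serial concentrations.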

[6] = target: T2, Angiotensin-converting enzyme (Oryctolagus cuniculus) (UniProt P12822); assay: Inhibition of rabbit lung ACE assessed as hydrolysis of hippuryl-histidyl-leucine to hippuric acid and histidyl-leucine at 1 uM after 30 mins relative to control; procedure, shortened: as §2
T2 sequence (whole entry): T1 sequence (P12822 whole entry)

Compound: Nc1ccc(CN2C(=O)[C@@H]3C[C@@H](O)CN3C(=O)c3ccccc32)cc1
inhibition [6]: 28%

Compound: COC(=O)c1ccc(CN2C(=O)[C@@H]3C[C@@H](O)CN3C(=O)c3ccccc32)cc1
inhibition [6]: 28%

Compound: O=C1[C@@H]2C[C@@H](O)CN2C(=O)c2ccccc2N1Cc1cccc2c1oc1ccccc12
inhibition [6]: 28%

Compound: CCOC(=O)[C@H](CCc1ccccc1)N[C@H]1CCc2ccccc2N(CC(=O)O)C1=O [BENAZEPRIL]
IC50 [3]: 301 µM | IC50 [4]: 358 µM | IC50 [5]: 0.212 µM

Compound: O=C1[C@@H]2C[C@@H](O)CN2C(=O)c2ccccc2N1Cc1cc(F)cc(F)c1Cl
inhibition [6]: 28%

Compound: COc1ccc(CN2C(=O)[C@@H]3C[C@@H](O)CN3C(=O)c3ccccc32)cc1
inhibition [6]: 28%

Compound: COc1cccc(CN2C(=O)[C@@H]3C[C@@H](O)CN3C(=O)c3ccccc32)c1
inhibition [6]: 28%

Compound: NCCCC[C@H](N[C@@H](CCc1ccccc1)C(=O)O)C(=O)N1CCC[C@H]1C(=O)O [LISINOPRIL ANHYDROUS]
IC50 [3]: 443 µM | IC50 [4]: 307 µM | IC50 [5]: 0.262 µM

Compound: O=C1[C@@H]2C[C@@H](O)CN2C(=O)c2ccccc2N1Cc1ccc([N+](=O)[O-])c(Cl)c1
inhibition [6]: 28%

Compound: O=C(O)c1ccc(CN2C(=O)[C@@H]3C[C@@H](O)CN3C(=O)c3ccccc32)cc1
inhibition [6]: 28%

Compound: O=C1[C@@H]2C[C@@H](O)CN2C(=O)c2ccccc2N1Cc1cccc(Cl)c1
inhibition [6]: 28%

Compound: O=C1[C@@H]2C[C@@H](O)CN2C(=O)c2ccccc2N1Cc1ccc([N+](=O)[O-])cc1
inhibition [6]: 28%

Compound: O=C(CN1C(=O)[C@@H]2C[C@@H](O)CN2C(=O)c2ccccc21)c1ccc(Cl)cc1
inhibition [6]: 28%

Compound: O=C1[C@@H]2C[C@@H](O)CN2C(=O)c2ccccc2N1Cc1ccc(Cl)c(F)c1
inhibition [6]: 28%

Compound: CC(=O)CN1C(=O)[C@@H]2C[C@@H](O)CN2C(=O)c2ccccc21
inhibition [6]: 28%

More lines, main results first:

IC50 [5]: 0.272 µM | inhibition [6]: 80%
Compound: O=C1[C@@H]2C[C@@H](O)CN2C(=O)c2ccccc2N1Cc1cc(Br)cs1
Ratio IC50 [1]: 1000 | Ratio IC50 [2]: 1000 | IC50 [3]: 281 µM | IC50 [4]: 361 µM

inhibition [6]: 28%
Compound: CCOC(=O)CN1C(=O)[C@@H]2C[C@@H](O)CN2C(=O)c2ccccc21

inhibition [6]: 28%
Compound: CN1C(=O)[C@@H]2C[C@@H](O)CN2C(=O)c2ccccc21

inhibition [6]: 28%
Compound: O=C(CN1C(=O)[C@@H]2C[C@@H](O)CN2C(=O)c2ccccc21)c1ccc(Br)cc1

IC50 [5]: 0.418 µM | inhibition [6]: 86%
Compound: O=C1[C@@H]2C[C@@H](O)CN2C(=O)c2ccccc2N1Cc1cccc(Br)c1
Ratio IC50 [1]: 1000 | Ratio IC50 [2]: 1000 | IC50 [3]: 398 µM | IC50 [4]: 400 µM

IC50 [5]: 0.658 µM | inhibition [6]: 75%
Compound: O=C1[C@@H]2C[C@@H](O)CN2C(=O)c2ccccc2N1Cc1ccc(Br)cc1
Ratio IC50 [1]: 1000 | Ratio IC50 [2]: 1000 | IC50 [3]: 496 µM | IC50 [4]: 487 µM

IC50 [5]: 0.376 µM | inhibition [6]: 91%
Compound: COc1cc(CN2C(=O)[C@@H]3C[C@@H](O)CN3C(=O)c3ccccc32)cc(OC)c1OC
Ratio IC50 [1]: 1000 | Ratio IC50 [2]: 1000 | IC50 [3]: 331 µM | IC50 [4]: 419 µM

inhibition [6]: 57%
Compound: O=C1Nc2ccccc2C(=O)N2C[C@H](O)C[C@@H]12

inhibition [6]: 28%
Compound: O=C1[C@@H]2C[C@@H](O)CN2C(=O)c2ccccc2N1Cc1c(F)c(F)c(F)c(F)c1F

inhibition [6]: 28%
Compound: O=C1[C@@H]2C[C@@H](O)CN2C(=O)c2ccccc2N1Cc1cc(F)cc(F)c1

IC50 [5]: 0.253 µM
Compound: CCOC(=O)[C@H](CCc1ccccc1)N[C@@H](C)C(=O)N1[C@H](C(=O)O)C[C@@H]2CCC[C@@H]21 [RAMIPRIL]
IC50 [3]: 414 µM | IC50 [4]: 392 µM
